From paper PMC8056739 (British Journal of Clinical Pharmacology, 2020)
Where “and” joins values, the source holds several entries; their conditions need not be identical. Equal entries are not always repeated.

How the values were obtained:
[1] = Population PK model of peficitinib in RA patients; format: in vivo, human
Summary of the method: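 RA patients' plasma levels measured by validated LC–MS/MS (LLOQ 0.25 ng/mL) from trough and post-dose samples. BLQ values, samples >48 h after dosing (or <19 h in RAJ1), and outliers (>mean+3×SD of log trough per arm) were excluded. NONMEM, FOCE with interaction, healthy-volunteer model as prior (NWPRI penalty). 2-compartment model, exponential IIV, proportional residual. Stepwise covariate selection, power function centred on mean. 1000 bootstrap runs.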

[2] = Prior population PK model of peficitinib in healthy volunteers; format: in vivo; conditions: human, plasma, oral, 150 mg
Summary of the method: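 Healthy-volunteer plasma levels from five clinical pharmacology studies, excluding renal/hepatic-impairment subjects. Validated LC–MS/MS (LLOQ 0.25 ng/mL), BLQ values unused. NONMEM, FOCE with interaction. 2-compartment model, five absorption schemes compared, exponential IIV, proportional residual. Covariates tested on CL: age, weight, MDRD eGFR, liver enzymes, bilirubin. Selection stepwise (forward .01, backward .001). Assessed by goodness-of-fit plots and visual predictive check.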

[3] = cited from earlier work
[4] = RA patient model, 1000 bootstrap runs
[5] = RA patient model, √(exp(ω^2)-1) × 100

In the case of NC(=O)c1cnc2[nH]ccc2c1N[C@@H]1[C@@H]2CC3C[C@H]1C[C@@](O)(C3)C2 [peficitinib], the “ALAG, absorption lag time (estimate)” value ([1]; RA patient model) is reported as 0.132 h, the “D, duration of zero-order absorption (estimate)” value ([1]; RA patient model) is reported as 1.37 h and the “Ka, first-order absorption rate constant (estimate)” value ([1]; RA patient model) is reported as 5.83 L/h. The “Vc, apparent distribution volume of the central compartment (estimate)” value ([1]; RA patient model) was 280 L, the “Vp, apparent distribution volume of the peripheral compartment (estimate)” value ([1]; RA patient model) was 122 L and the “CL, apparent total systemic clearance (estimate)” value ([1]; RA patient model, population estimate, oral) was 91.7 L/h. For the same compound, the “ALAG, bootstrap median” value [1, 4] was 0.132 h, the “D, bootstrap median” value [1, 4] was 1.36 h and the “Ka, bootstrap median” value [1, 4] was 5.82 L/h. For the same compound, the “Q, bootstrap median” value [1, 4] was 10.2 L/h, the “Vc, bootstrap median” value [1, 4] was 279 L and the “Vp, bootstrap median” value [1, 4] was 122 L. The “Covariate eGFR on CL (exponent of power function, estimate)” value ([1]; RA patient model, eGFR centred at 91.5 mL/min/1.73m^2) was 0.213, the “Covariate LYM (lymphocyte count) on CL (exponent of power function, estimate)” value ([1]; RA patient model, lymphocyte count centred at 1550 10^6/L) was −0.104 and the “Interindividual variability of CL” value [1, 5] was 25.7%. The “Interindividual variability of Vc” value [1, 5] was 39.2%, the clearance ([1]; human, plasma, oral) was 1530 mL/min and the “Model predicted mean change in CL from population mean CL” value (“Model predicted mean change in CL” below) ([1]; patients with observed maximum eGFR of 188 mL/min/1.73m^2) was 16.7%. For the same compound, the “Model predicted mean change in CL” value ([1]; patients with observed maximum lymphocyte count of 4600 10^6/L) was −10.7%, the “Model predicted mean change in CL” value ([1]; patients with observed minimum eGFR of 36.4 mL/min/1.73m^2) was −17.8% and the “Model predicted mean change in CL” value ([1]; patients with observed minimum lymphocyte count of 500 10^6/L) was 12.3%. For the same compound, the clearance [2] was 1390 mL/min, the “Exposure in healthy Japanese compared with Caucasian” value [3] was “greater” and the “Mean exposure in subjects with moderate hepatic impairment” value [3] was “increases”. For the same compound, the “Mean AUCinf” value ([3]; healthy subjects, single dose 450 mg) was 4660 ng·h/mL, the Tolerability ([3]; healthy subjects, single dose up to 450 mg) was “tolerability was shown” and the “Dose proportionality of exposure” value ([3]; healthy volunteers, single doses 3–300 mg) was “dose‐proportional exposure”. The “Increase of AUCinf by food intake” value ([3]; healthy volunteers) was 27% and 36% and 27–36%, the “Mean terminal half-life (t1/2)” value ([3]; healthy volunteers) was 2.8 to 12.9 h and the “Time to maximum observed concentration (Tmax)” value ([3]; healthy volunteers) was 1.0 to 1.8 h. The “Urinary excretion of peficitinib, share of the oral dose” value ([3]; healthy volunteers) was 9–15% and the “Exposure in subjects with versus without renal impairment” value ([3]; single, oral 150 mg dose) was “comparable”.
